In ChEMBL document CHEMBL1129786, “Ryanodine action at calcium release channels. 1. importance of hydroxyl substituents” (J Med Chem, 1996):

Organism: Rattus norvegicus
Experiment: Inhibition of rat ventricular muscle strip contractility.
Assay type: functional
Details: Muscle tissue
Method in brief: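 Rat right ventricular muscle strips were held in water-jacketed baths of Krebs-Henseleit solution at 30 °C, aerated with O2-CO2 (95:5), at 0.5 g resting tension. Contraction was evoked by electrical stimulation and recorded on a polygraph. IC50 was taken from inhibition of contraction, using three to five experiments.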

| Structure (SMILES) | IC50 [nM] |
| --- | --- |
| CC1CCC2(O)C3(C)CC4(O)OC2(C1O)C1(O)C3(O)C(OC(=O)c2ccc[nH]2)C(O)(C(C)C)C41C (centres undefined) | 34 |

Organism: Rattus norvegicus
Experiment: Potency relative to ryanodine inhibiting rat ventricular muscle strip contractility.
Assay type: functional, Muscle tissue
Details: not given
Method in brief: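 Right ventricular muscle strips from rat suspended in Krebs-Henseleit solution at 30 °C, aerated O2-CO2 95:5; resting tension 0.5 g. Contraction evoked by electrical stimulation was recorded and its inhibition measured. IC50 values are expressed relative to ryanodine; three to five experiments.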

| Structure (SMILES) | Potency |
| --- | --- |
| C=C1CCC2(O)C3(C)CC4(O)OC25C1OP(=O)(NC)OC51C3(O)C(OC(=O)c2ccc[nH]2)C(O)(C(C)C)C41C (centres undefined) | <3.5 |
| CC1CCC2(O)C3(OC4(O)CC2(C)C2(O)C(OC(=O)c5ccc[nH]5)C(O)(C(C)C)C4(C)C23)C1O (centres undefined) | 64 |
| C=C1CCC23OB(c4ccsc4)OC45C(OC(=O)c6ccc[nH]6)C(O)(C(C)C)C6(C)C(O)(CC24C)OC3(C1O)C56O (centres undefined) | 52 |
| C=C1CCC23OB(C)OC45C(OC(=O)c6ccc[nH]6)C(O)(C(C)C)C6(C)C(O)(CC24C)OC3(C1O)C56O (centres undefined) | 100 |
| CC1CCC2(O)C3(C)CC4(O)OC2(C1O)C1(O)C3(O)C(OC(=O)c2ccc[nH]2)C(O)(C(C)C)C41C (centres undefined) | 100 |
| C=C1CCC23OB(CC)OC45C(OC(=O)c6ccc[nH]6)C(=C(C)C)C6(C)C(O)(CC24C)OC3(C1O)C65O (centres undefined) | 26 |
| CC1CCC2(O)C3(C)CC4(O)OC2(C1O)C1(O)C3(O)C(OC(=O)c2ccc[nH]2)C(O)(C(C)(C)O)C41C (centres undefined) | 26 |
| C=C1CCC23OB(O)OC45C(OC(=O)c6ccc[nH]6)C(O)(C(C)C)C6(C)C(O)(CC24C)OC3(C1O)C56O (centres undefined) | 28 |
| CC1CCC2(O)C3(OC4(O)CC2(C)C2(NO)C(OC(=O)c5ccc[nH]5)C(O)(C(C)C)C4(C)C23)C1O (centres undefined) | 4.9 |
| CONC12C(OC(=O)c3ccc[nH]3)C(O)(C(C)C)C3(C)C1C14OC3(O)CC2(C)C1(O)CCC(C)C4O (centres undefined) | <1.1 |
| C=C1CCC2(O)C3(C)CC4(O)OC2(C1O)C1(O)C3(O)C(OC(=O)c2cccn2C)C(O)(C(C)C)C41C (centres undefined) | 100 |
| CC1CCC2(O)C3(C)CC4(O)OC2(C1O)C1(O)C3(O)C(OC(=O)c2ccc[nH]2)C2(OC2(C)C)C41C (stereo in doubt; 25) | 24 |
| CC1CCC2(O)C3(C)CC4(O)OC2(C1O)C1(O)C3(O)C(OC(=O)c2ccc[nH]2)C2(OC2(C)C)C41C (stereo in doubt; 26) | 3.4 |
